Compounds with a hit are over-represented: about 4.1% of the library has one in this group of screens.
ROMK mod – modulates human ROMK potassium channel activity; B-score at 10 µM; P48048; 130,000 tested, 2% active; Tet-inducible ROMK, thallium flux fluorescence; actives lie on both sides; AID 1918;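 active = signal ratio slope over the read window, or its plate-corrected B-score, at least 3 SD from the plate mean, either direction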;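 note: B-score of the F/F0 ratio slope over 7 to 12 s after thallium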
Autophagy mod – autophagy modulation, high-content screen | MEF GFP-LC3 puncta imaging; test concentration mostly 10 µM | calls only at 10 µM (by protocol) | 190,000 tested, 0.98% active;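 active = percentage of spot-positive cells more than 3 SD above its plate mean, without a fluorescence outlier flag or 80% toxicity; inconclusive = no clear call, values can overlap the other calls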;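 note: spot-positive cell cutoff set from DMSO-treated cells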
KCC2 mod – KCC2 (human) Cl- transport modulation; KCC2 cells, thallium flux FluoZin-2 fluorescence; 190,000 tested, 2.2% active; B-score of Tl+ flux slope (higher = more flux/activation; lower = inhibition) at 10 µM; Q9H2X9; AID 1456;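 active = thallium flux slope and its plate-corrected score both differing from the plate sample mean at a set confidence after two filtering rounds, in either direction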;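 note: slope of fluorescence scaled to starting intensity during 10 to 20 s after thallium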
Target sequence (Q9H2X9 whole entry, looked up): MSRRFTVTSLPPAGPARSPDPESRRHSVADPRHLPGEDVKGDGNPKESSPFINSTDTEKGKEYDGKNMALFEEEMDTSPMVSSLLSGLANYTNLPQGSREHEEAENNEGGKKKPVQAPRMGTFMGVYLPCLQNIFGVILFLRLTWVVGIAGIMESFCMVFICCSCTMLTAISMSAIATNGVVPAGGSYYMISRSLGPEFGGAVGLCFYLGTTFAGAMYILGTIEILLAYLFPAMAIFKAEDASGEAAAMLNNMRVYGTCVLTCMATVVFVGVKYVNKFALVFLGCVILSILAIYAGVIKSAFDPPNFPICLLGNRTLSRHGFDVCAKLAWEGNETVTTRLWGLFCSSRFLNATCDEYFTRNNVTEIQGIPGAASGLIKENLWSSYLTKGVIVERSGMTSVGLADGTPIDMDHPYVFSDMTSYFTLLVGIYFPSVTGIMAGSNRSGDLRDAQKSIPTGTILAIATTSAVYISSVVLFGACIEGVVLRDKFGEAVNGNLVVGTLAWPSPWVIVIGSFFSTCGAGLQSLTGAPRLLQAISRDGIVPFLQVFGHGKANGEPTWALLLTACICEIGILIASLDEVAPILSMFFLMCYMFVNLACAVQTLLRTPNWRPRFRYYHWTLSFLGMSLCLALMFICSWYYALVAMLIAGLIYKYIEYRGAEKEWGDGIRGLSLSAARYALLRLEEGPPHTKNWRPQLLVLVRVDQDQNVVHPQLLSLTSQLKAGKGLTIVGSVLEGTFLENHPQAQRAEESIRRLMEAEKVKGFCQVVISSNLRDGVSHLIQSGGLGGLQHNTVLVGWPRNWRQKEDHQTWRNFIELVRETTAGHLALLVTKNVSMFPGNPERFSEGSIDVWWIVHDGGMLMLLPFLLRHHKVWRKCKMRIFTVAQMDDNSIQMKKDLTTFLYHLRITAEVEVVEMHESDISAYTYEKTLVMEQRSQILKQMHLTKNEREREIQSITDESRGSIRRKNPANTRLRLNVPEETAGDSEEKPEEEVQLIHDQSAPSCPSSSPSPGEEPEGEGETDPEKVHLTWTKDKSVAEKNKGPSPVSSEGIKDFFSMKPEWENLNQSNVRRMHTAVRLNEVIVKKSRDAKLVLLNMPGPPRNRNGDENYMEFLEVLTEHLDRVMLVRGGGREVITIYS
Redox H2O2 prof – compounds producing H2O2 with reducing agent – biochemical, NIH compound library profiling, artefact control for MLSCN library redox annotation, primary screen. DTT-dependent redox cycling H2O2, phenol red/HRP absorbance; 100% = 100 µM peroxide control, 0% = buffer. activation, % at 10 µM. 200,000 tested, 0.03% active;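 active = activation of at least 50% relative to the plate's high and low controls in the primary single-dose screen; inactive = activation below 50%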;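 note: compound incubated with DTT at 0.8 mM final as the reducing agent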
Dynein transport – blocks dynein driven cargo transport along microtubules; 3617.4 mouse cells, GR-EGFP nuclear translocation imaging; test concentration mostly 20 µM; stimulated with dexamethasone, 1 µM; active compounds read low; z-score, hits read low; 220,000 tested, 0.47% active; AID 1381;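 active = plate z-score of nuclear minus cytoplasmic receptor signal below a set negative limit, without overly bright fluorescence or cell loss, cut at about -3.5 in these data, passing the limit was not always enough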;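 note: z-score of nuclear minus cytoplasmic ring GR-EGFP intensity difference per well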
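Also added – dexamethasone, 1.0 µM final · Buffer or medium – tet-free, stripped-serum medium · Schedule – induction 48 h, compound 1 h, agonist 30 min · Detection – formaldehyde fixation, Hoechst nuclear stain, 10x automated fluorescence imaging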
Dynein confirm – dynein cargo transport inhibition, confirmation; 1,000 tested, 69% active; calls only at 20 µM; shares compounds with Dynein transport; 3617.4 GR-EGFP nuclear translocation imaging, dexamethasone-induced;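 active = inhibition of receptor movement into the nucleus at or above a set limit in both runs, with normal cell brightness and cell count; inconclusive = limit reached in only one run, brightness and count normal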;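 note: dexamethasone at 1 µM final in well for 30 min; nuclear minus cytoplasmic GR-EGFP mean intensity difference in channel 2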
KCC2 secondary – KCC2 (human) modulation, secondary assay. shares compounds with KCC2 mod. HEK293-KCC2, thallium flux, FluoZin2 fluorescence; active compounds read high. normalised thallium flux (F/F0 slope) at 10 µM. 3,700 tested, 15% active. AID 1713;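 active = thallium flux slope above the same plate's solvent-only control mean plus 3 SD; inconclusive = the two replicate wells disagree; inactive = no significant difference from solvent-only control wells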
KCC2 bumet counter – thallium flux despite bumetanide block in KCC2 cells, secondary assay 3; AID 1714; HEK293-KCC2 + bumetanide/ouabain, thallium flux FluoZin2; active compounds read high; normalized thallium flux at 10 µM; shares compounds with KCC2 mod; 3,700 tested, 49% active;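 active = thallium entry rate above the same plate's blocked-transporter control wells by more than 3 SD; inconclusive = the two repeat wells disagree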;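 note: raw slope of fluorescence over initial fluorescence between 10 and 20 s after thallium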
KCC2 sec2 – confirmation of human KCC2 transport modulators; 3,700 tested, 23% active; shares compounds with KCC2 mod; normalized thallium flux at 10 µM; HEK293-KCC2, thallium flux FluoZin2 fluorescence; actives lie on both sides; F/F0 rise rate, 10–20 s post-thallium;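 active = thallium flux slope more than 3 SD above or below the plate's solvent-only control mean, mostly below; inconclusive = the two repeat wells disagreed; inactive = no significant shift from solvent-only controls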;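 note: raw slope with 0.1% DMSO as baseline and bumetanide as block control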
HEK293 Tl flux – parental HEK flux effect, counter-screen; thallium flux rate (normalised fluorescence) at 10 µM; AID 1716; shares compounds with KCC2 mod; 3,700 tested, 46% active; HEK293 parental cells, thallium flux FluoZin2, ouabain; baseline-ratio fluorescence slope, 10–20 s after thallium;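 active = thallium flux rate significantly above the same plate's solvent-only control wells, beyond their mean plus 3 SD; inconclusive = the two replicate wells gave conflicting results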
KCC2 retest ouab – confirmation of human KCC2 modulators with ouabain | 3,700 tested, 48% active | AID 1717 | shares compounds with KCC2 mod | raw Tl+ flux slope (below DMSO = inhibition, above = activation) at 10 µM | HEK293-KCC2, thallium flux FluoZin2 fluorescence; bidirectional: low = inhibitor, high = activator;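 active = thallium flux slope beyond 3 SD from same-plate DMSO control mean in most replicates, usually higher, sometimes lower; inconclusive = repeat tests gave conflicting results; inactive = no significant difference from controls in most replicates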;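 note: slope of initial-normalized fluorescence between seconds 10 and 20 after thallium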
HEK counter2 – parental HEK flux effect, counter-screen 2; shares compounds with KCC2 mod; HEK293 parental, thallium flux FluoZin-2 fluorescence slope; thallium flux slope at 10 µM; 3,700 tested, 33% active; AID 1718;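 active = thallium flux slope above the same plate's solvent-control mean plus 3 SD in both duplicate wells; inconclusive = duplicate wells that disagreed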;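 note: run without ouabain in cells lacking the KCC2 cotransporter; slope of fluorescence scaled to its starting value between 10 and 20 s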
ROMK hit retest – human ROMK channel modulation, retest confirmation. normalized thallium flux (F/F0 slope) at 10 µM. ROMK thallium flux, fluorescence ratio; active compounds read low. AID 1917. 3,000 tested, 54% active. shares compounds with ROMK mod;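 active = Flux at 10 µM at least 3 SD below or above vehicle control mean in one or both replicates; inconclusive = no clear call, values can overlap the other calls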
Numbers without * were called inactive; i = inactive; u = inconclusive; x = not tested or not shown; + = active, no number.

SMILES	ROMK mod	Autophagy mod	KCC2 mod	Redox H2O2 prof	Dynein transport	KCC2 secondary	KCC2 bumet counter	KCC2 sec2	HEK293 Tl flux	KCC2 retest ouab	HEK counter2	others
CCOC(=O)C(O)(c1ccc(NC(=S)NC(=O)c2ccc(Cl)cc2Cl)c(C)c1)C(F)(F)F (centres undefined)	x	i	5.5*	-1	-0.48	0.0063	0.029*	0.036	0.014*	0.029*	0.016*
O=C(O)CSC(=S)N1CC2CC(C1)c1cccc(=O)n1C2 (centres undefined)	0.4	i	-0.047	-1	2	x	x	x	x	x	x
CCN(CC)c1ccc(CC2C(=O)N(C)C(=O)N(C)C2=O)cc1	x	i	1.9	0	-1.3	x	x	x	x	x	x
COc1cc(/C=C/[N+](=O)[O-])ccc1O	-7*	i	0.0071	0	-5.7*	x	x	x	x	x	x	Dynein confirm=+;ROMK hit retest=0.051*
CC(C)c1ccc(N=Nc2c(O)[nH]c(=O)[nH]c2=O)cc1	x	x	0.11	x	-0.58	x	x	x	x	x	x
COc1ccc(CN2C(=O)NC(=O)/C(=C\c3ccco3)C2=O)cc1	-0.082	i	-0.14	6	-0.56	x	x	x	x	x	x
COc1cc(/C=C/C(=O)c2c(O)n(CCc3ccccc3)c(=O)[nH]c2=O)ccc1O	x	i	-6.4*	0	-2.6	u	-0.0096*	0.034	0.0013*	0.004*	u
O=C(c1cc2c(s1)-c1ccccc1OC2)N1CCC2(CC1)OCCO2	0.72	i	-4.1*	4	-0.4	0.0072	0.0052	0.026*	0.0078	u	0.012
N#CCCn1cc(C(=O)Nc2ccccc2Br)c(-c2ccc3c(c2)OCCO3)n1	x	i	0.4	0	-0.46	x	x	x	x	x	x
O=C(COc1ccc(Cl)cc1)N1CCN(Cc2ccccc2)CC1	-0.25	i	x	0	0.16	u	0.0055	0.029	0.007	0.025*	0.01
O=C1NC(=O)C2(Cc3c(nc4ccccn4c3=O)N3CCCCCC32)C(=O)N1Cc1ccccc1 (centres undefined)	-2.7	i	-4*	2	-0.83	0.0063	0.0051	u	0.0051*	0.016*	0.0085
CCCCn1c(O)c(C(C)=NCc2ccco2)c(=O)[nH]c1=O	x	x	0.0016	x	0.48	x	x	x	x	x	x
O=C(C1CCN(c2nc3ccc(Br)cc3s2)CC1)N1CCC2(CC1)OCCO2	x	i	-5.1*	2	-0.57	0.0076	0.0054	0.027*	0.0071	0.019*	0.01
Cc1ccc(S(=O)(=O)Nc2cc(C(=O)N3CCC4(CC3)OCCO4)ccc2N2CCCCC2)cc1	-2.2	i	x	0	-0.59	x	x	x	x	x	x
O=c1c2ccccc2nc(Cc2cccc([N+](=O)[O-])c2)n1-c1ccc(O)cc1	0.48	x	-0.014	x	1.2	x	x	x	x	x	x
CCN(C(=O)CN1CC=C(c2ccccc2)CC1)c1c(N)n(Cc2ccccc2)c(=O)[nH]c1=O	0.091	i	0.72	-1	-0.83	x	x	x	x	x	x
C=Cn1ccnc1P(O)(=S)c1nc(C)c(CCOC(C)=O)s1 (centres undefined)	-0.93	i	0.57	0	0.15	x	x	x	x	x	x
CCN(CC)c1ccc(/C=C/[N+](=O)[O-])cc1	x	i	i	0	-4.2*	x	x	x	x	x	x	Dynein confirm=+
Brc1ccc(C2N3CCCN23)cc1 (centres undefined)	0.94	i	0.32	0	-0.17	x	x	x	x	x	x
N/C(=N\[N+](=O)[O-])NCCCC(NC(=O)CNC(=O)c1ccccc1)C(=O)O (centres undefined)	0.036	i	0.074	2	-0.19	x	x	x	x	x	x
O=C1NC(=O)N(c2ccccc2)C(=O)/C1=C/c1coc2ccc(O)cc2c1=O	x	x	-4.8*	x	-0.8	0.007	0.0042	0.028	0.0058*	0.014*	0.0088
CC[n+]1c(/C=C/C=C/c2ccc(N(C)C)cc2)sc2ccccc21	0.31	x	-0.27	x	-3.7*	x	x	x	x	x	x	Dynein confirm=+
CC(=O)Nc1cc(C(=O)N2CCC3(CC2)OCCO3)ccc1S(=O)(=O)c1ccc(C)cc1	0.0086	i	x	0	-0.35	x	x	x	x	x	x
COc1ccc(CN2CCN(Cc3ccccc3)CC2)c(OC)c1	-0.58	i	5.4*	0	0.18	0.008	0.0059	0.03	0.0062	0.02	0.0088
CC(C)CCP(=O)(O)c1ccccc1	1.7	i	8.3*	1	3.3	0.012	0.0065	0.035	0.008	0.023	0.011
SMILES	ROMK mod	Autophagy mod	KCC2 mod	Redox H2O2 prof	Dynein transport	KCC2 secondary	KCC2 bumet counter	KCC2 sec2	HEK293 Tl flux	KCC2 retest ouab	HEK counter2	others
CCCC(=O)Nc1cc(C(=O)N2CCC3(CC2)OCCO3)ccc1S(=O)(=O)c1ccc(C)cc1	x	i	-5.2*	1	-0.17	0.0097	0.006	0.033	0.0073	0.022	0.01
CCN1C(=O)C(=C/C=C/c2ccco2)C(=O)N(CC)C1=S	x	i	-0.35	0	-4.5*	x	x	x	x	x	x	Dynein confirm=+
COc1ccc(CN2CCN(C(=O)Cc3ccccc3)CC2)c(OC)c1	-0.72	i	0.01	0	1.3	x	x	x	x	x	x
O=C1NC(=O)C2(Cc3ccccc3N3CCCC32)C(=O)N1Cc1ccccc1 (centres undefined)	x	i	-0.78	-3	0.018	x	x	x	x	x	x
O=c1c2ccccc2nc(C[n+]2ccccc2)n1-c1cccc(C(F)(F)F)c1	0.9	i	0.55	-1	0.56	x	x	x	x	x	x
CC(=O)Nc1cc(C(=O)N2CCC3(CC2)OCCO3)ccc1S(=O)(=O)c1ccc(Cl)cc1	-0.13	i	-6.4*	0	-0.46	0.0077	0.0053	0.03	0.0085	0.019	0.012
O=c1[nH]c(=S)[nH]c(O)c1N=Nc1ccc(SC(F)F)cc1	x	x	42*	x	-0.18	0.008	0.072*	u	0.041*	0.087*	0.012*
CC(C)NS(=O)(=O)c1ccc(OCC(=O)N2CCN(Cc3ccccc3)CC2)cc1	0.75	i	-1.4	-3	-0.81	x	x	x	x	x	x
